Data reported in ChEMBL document CHEMBL1126204, “Nucleic acid related compounds. 74. Synthesis and biological activity of 2'(and 3')-deoxy-2'(and 3')-methylenenucleoside analogues that function as mechanism-based inhibitors of S-adenosyl-L-homocysteine hydrolase and/or ribonucleotide reductase” (J Med Chem, 1992).

Legend:
L1210 [1] = assay: Antitumor activity in mice bearing L1210 murine leukemia cell line at a dose of 25 mg/kg/day.; format: functional, Mus musculus
How it was run: (§1)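 DBA/2 mice (20 g) inoculated ip with 10⁶ L1210 leukemia cells; test agent given ip once daily for 5 successive days beginning 1 day after inoculation, dissolved in Eagle's MEM containing 2.5% Tween (250 μL injection). Untreated tumor-bearing controls; read-out mean survival time in days, 7–15 mice per group.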

[2] = Concentration required to inhibit the proliferation of human T-lymphocyte CEM/AK-(Ado kinase deficient) cells by 50%; format: functional
How it was run: (§2)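 Wild-type CEM and kinase-deficient sublines (AK⁻, dCK⁻, AK⁻/dCK⁻) grown in RPMI-1640 with 10% inactivated FCS, 2 mM L-glutamine and 0.075% NaHCO₃. Cells were exposed to compound at 0.001–500 µM for 3 days at 37 °C in humidified CO₂. Viable cells counted by Coulter counter; IC₅₀ = 50% reduction in viable cells. Mean of 2–4 independent experiments.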

L1210 [3] = assay: Antitumor activity in mice bearing L1210 murine leukemia cell line at a dose of 12.5 mg/kg/day.; format: functional, Mus musculus; how it was run: as §1
[4] = Concentration required to inhibit the proliferation of human T-lymphocyte CEM cells by 50% in presence exogenous necleoside Ado+dCyd (100 uM).; format: functional, cell-based; conditions: CCRF-CEM, in the assay text read “1000 uM” for “100 uM”
How it was run: (§3)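 CEM human T-lymphocytes in RPMI-1640 with 10% inactivated FCS, 2 mM L-glutamine and 0.075% NaHCO₃. Test compound (0.001–500 µM) was co-added with the stated subtoxic exogenous nucleoside(s). Incubated 3 days at 37 °C in humidified CO₂, then viable cells counted by Coulter counter. IC₅₀ is the level giving 50% fewer viable cells; means of 2–4 independent experiments.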

[5] = Concentration required to inhibit the proliferation of human T-lymphocyte CEM cells by 50% in presence exogenous necleoside Ado (100 uM).; format: functional, cell-based; conditions: CCRF-CEM, in the assay text read “1000 uM” for “100 uM”; how it was run: as §3
CCRF-CEM = assay: (§4) Concentration required to inhibit the proliferation of human T-lymphocyte CEM/o cells by 50%; format: functional, cell-based; how it was run: as §2
[6] = Concentration required to inhibit the proliferation of human T-lymphocyte CEM/AK-/dCK-(Ado and dCyd kinase deficient) cells by 50%; format: functional; how it was run: as §2
L1210 [7] = assay: Concentration required to inhibit the proliferation of L1210 murine leukemia cell line by 50% in presence exogenous necleoside Ado (100 uM).; format: functional, cell-based; conditions: Mus musculus, in the assay text read “1000 uM” for “100 uM”
How it was run: (§5)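 L1210 murine leukemia cells in Eagle's MEM with 10% inactivated fetal calf serum, 2 mM L-glutamine and 0.075% NaHCO₃. 5 × 10⁵ cells/mL were exposed to test compound (0.001–500 µM) together with the stated exogenous nucleoside at subtoxic level. Incubated 2 days at 37 °C in humidified CO₂. Viable cells were counted by Coulter counter. IC₅₀ = 50% reduction in viable cell number; mean of 2–4 independent experiments.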

[8] = In vitro inhibition of Molt/4f (Human T-lymphoblast) cell proliferation.; format: functional
How it was run: (§6)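 Human Molt/4F, MT-4, and Raji cells (wild-type, TK⁻ or dCK⁻) in RPMI-1640 with 10% inactivated FCS, 2 mM L-glutamine and 0.075% NaHCO₃, seeded at 7.5 × 10⁵ cells/mL with compound (0.001–500 µM). Incubated 3 days at 37 °C in humidified CO₂; viable cells counted by Coulter counter. IC₅₀ = 50% reduction in viable cells; means of 2–4 independent experiments.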

L1210 [9] = assay: Concentration required to inhibit the proliferation of L1210 murine leukemia cell line by 50% in presence exogenous necleoside Guo (50 uM).; format: functional, cell-based; conditions: Mus musculus; how it was run: as §5
L1210 [10] = assay: Antitumor activity in mice bearing L1210 murine leukemia cell line at a dose of 100 mg/kg/day.; format: functional, Mus musculus; how it was run: as §1
L1210 [11] = assay: Concentration required to inhibit the proliferation of L1210 murine leukemia cell line by 50% in presence exogenous necleosides dCyd+Ado (100 uM).; format: functional, cell-based; conditions: Mus musculus, in the assay text read “1000 uM” for “100 uM”; how it was run: as §5
L1210 [12] = assay: Concentration required to inhibit the proliferation of L1210 murine leukemia cell line by 50% in presence exogenous necleoside dCyd (100 uM).; format: functional, cell-based; conditions: Mus musculus, in the assay text read “1000 uM” for “100 uM”; how it was run: as §5
[13] = In vitro inhibition of FM3A (murine carcinoma) cell proliferation.; format: functional; conditions: Mus musculus
How it was run: (§7)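 Murine FM3A or L1210 cells in Eagle's MEM with 10% inactivated FCS, 2 mM L-glutamine and 0.075% NaHCO₃, seeded at 5 × 10⁵ cells/mL with compound (0.001–500 µM). After 2 days at 37 °C in humidified CO₂, viable cells were counted with a Coulter counter. IC₅₀ = 50% fewer viable cells; mean of 2–4 experiments.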

MT4 = assay: In vitro inhibition of MT-4 (Human T-lymphocyte) cell proliferation.; format: functional, cell-based; how it was run: as §6
L1210 [14] = assay: Antitumor activity in mice bearing L1210 murine leukemia cell line at a dose of 50 mg/kg/day.; format: functional, Mus musculus; how it was run: as §1
L1210 [15] = assay: In vitro inhibition of L1210 (murine leukemia) cell proliferation.; format: functional, cell-based; conditions: Mus musculus; how it was run: as §7
[16] = Concentration required to inhibit the proliferation of human T-lymphocyte CEM/dCK-(dCyd kinase deficient) cells by 50%; format: functional; how it was run: as §2
[17] = Concentration required to inhibit the proliferation of human T-lymphocyte CEM cells by 50% in presence exogenous necleoside dCyd (100 uM).; format: functional, cell-based; conditions: CCRF-CEM, in the assay text read “1000 uM” for “100 uM”; how it was run: as §3
Homo sapiens [18] = species: Homo sapiens; assay: as §4; format: functional; how it was run: as §2
Homo sapiens [19] = species: Homo sapiens; assay: Concentration required to inhibit the proliferation of human T-lymphocyte CEM/dCK-(dcyd kinase deficient) cells by 50%; format: functional; how it was run: as §2
Raji [20] = assay: Inhibition of human tumor B-lymphoblast Raji/O cell proliferation; format: functional, cell-based; how it was run: as §6
Raji [21] = assay: Inhibition of human tumor B-lymphoblast Raji/TK-(thymidine kinase deficient) cell proliferation; format: functional, cell-based; how it was run: as §6
Raji [22] = assay: Inhibition of human tumor B-lymphoblast Raji/dCK-(dcyd kinase deficient) cell proliferation; format: functional, cell-based; how it was run: as §6
CEM (Homo sapiens) [23] = assay: Concentration required to inhibit the proliferation of human T-lymphocyte CEM/o cells by 50%
[24] = Concentration required to inhibit the proliferation of human T-lymphocyte CEM/AK-/dCK-(Ado and dCyd kinase deficient) cells by 50%
[25] = Concentration required to inhibit the proliferation of human T-lymphocyte CEM/dCK-(dCyd kinase deficient) cells by 50%
[26] = Concentration required to inhibit the proliferation of human T-lymphocyte CEM/AK-(Ado kinase deficient) cells by 50%
CEM (Homo sapiens) [27] = assay: Concentration required to inhibit the proliferation of human T-lymphocyte CEM/o cells by 50%; remark: listed apart in the source
L1210 [28] = assay: Concentration required to inhibit the proliferation of L1210 murine leukemia cell line by 50% in presence of exogenous nucleoside dUrd (125 ug/mL).; format: functional, cell-based; conditions: Mus musculus; how it was run: as §5
L1210 [29] = assay: Concentration required to inhibit the proliferation of L1210 murine leukemia cell line by 50% in presence of exogenous nucleoside dCyd (500 ug/mL).; format: functional, cell-based; conditions: Mus musculus; how it was run: as §5
L1210 [30] = assay: Concentration required to inhibit the proliferation of L1210 murine leukemia cell line by 50% in presence of exogenous nucleoside (d)Thd (5 ug/mL).; format: functional, cell-based; conditions: Mus musculus; how it was run: as §5

Row | Structure (SMILES) | Mean survival time (L1210 [1]) | IC50 [2] | Mean survival time (L1210 [3]) | IC50 [4] | IC50 [5] | IC50 [6] | IC50 (L1210 [7]) | IC50 [8] | IC50 (L1210 [9]) | Mean survival time (L1210 [10]) | IC50 (L1210 [11]) | IC50 (L1210 [12]) | IC50 [13] | IC50 (MT4) | Mean survival time (L1210 [14]) | IC50 (L1210 [15]) | IC50 [16] | IC50 [17] | IC50 (Homo sapiens [18]) | IC50 (Homo sapiens [19]) | other results
1 | C=C1[C@H](n2cnc3c(O)nc(N)nc32)O[C@H](CO)[C@H]1O | 7.5 days | 36 µM | 7.5 days | 136 µM | 25 µM | 201 µM | 55 µM | 22 µM | 51 µM | 2 days | 75 µM | 17 µM | 102 µM | 150 µM | 5.3 days | 8.5 µM | 221 µM | 136 µM |  |  | IC50 (CCRF-CEM): 9.4 µM
2 | C=C1[C@@H](O)[C@H](n2ccc(N)nc2=O)O[C@@H]1CO |  |  |  |  |  |  |  | 172 µM |  |  |  |  | > 500 µM | 121 µM |  | 378 µM |  |  | 63 µM | > 500 µM | IC50 (Raji [20]): 33 µM; IC50 (Raji [21]): 52 µM; IC50 (Raji [22]): > 500 µM
3 | C=C1[C@H](n2cnc3c(N)nc(N)nc32)O[C@H](CO)[C@H]1O | 8.7 days |  | 9.1 days | 95 µM | 21 µM |  | 48 µM | 22 µM | 44 µM | 2 days | 41 µM | 16 µM | 67 µM | > 500 µM | 3 days | 8.2 µM |  | 133 µM |  |  | IC50 (CEM (Homo sapiens) [23]): 7.7 µM; IC50 [24]: 194 µM; IC50 [25]: 196 µM; IC50 [26]: 38 µM
4 | C=C1[C@@H](O)[C@H](n2cnc3c(N)nc(N)nc32)O[C@@H]1CO |  | > 500 µM |  |  |  | > 500 µM |  | > 200 µM |  |  |  |  | > 200 µM | > 200 µM |  | > 200 µM | > 500 µM |  |  |  | IC50 (CEM (Homo sapiens) [23]): > 500 µM
5 | C=C1[C@@H](O)[C@H](n2cnc3c(O)nc(N)nc32)O[C@@H]1CO |  | > 500 µM |  |  |  | > 500 µM |  | > 200 µM |  |  |  |  | > 200 µM | > 200 µM |  | > 200 µM | > 500 µM |  |  |  | IC50 (CEM (Homo sapiens) [27]): > 500 µM
6 | C=C1C(n2ccc(N)nc2=O)O[C@H](CO)[C@@H]1O (some centres not stated) |  |  |  |  |  |  |  | 0.11 µM |  | 15.6 days |  |  | 11 µM | 0.19 µM | 12 days | 2 µM |  |  | 0.046 µM | 60 µM | IC50 (L1210 [28]): 1.47 µM; IC50 (L1210 [29]): 475 µM; IC50 (L1210 [30]): 1.18 µM; IC50 (Raji [20]): 0.025 µM; IC50 (Raji [21]): 0.035 µM; IC50 (Raji [22]): 31 µM
